Structures are written as SMILES. A value given as a limit tells only on which side of the number the result lay.

The half-life is the time in which the quantity being followed falls by half. Higher therefore signals slow loss. Usually IC50 stands for the concentration needed to halve the response being measured. One may read the inhibition in vivo as the share of the control response that was lost under treatment.

Tested on in the first data set: not listed separately
The data set is described as follows: Half life in rat plasma by HPLC analysis. It is filed as ADME, cell-free.
Conditions: not given
A digest of the protocol: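 Rat plasma, 37 °C. Compound added from a 2.5 mM stock, sampled at 0–24 h, quenched with MeOH. Analyzed by HPLC-UV at 267 nm (C8 column, MeOH:H2O 68:32). Triplicate samples.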
With `Cc1cccc(COP(=O)(NCc2ccccc2)OC[C@H]2O[C@@H](n3cc(F)c(=O)[nH]c3=O)C[C@@H]2O)c1` (some centres not stated), the half-life was above 24 h.
The compound `O=c1[nH]c(=O)n([C@H]2C[C@H](O)[C@@H](COP(=O)(NCc3ccccc3)OCc3ccccc3[N+](=O)[O-])O2)cc1F` (some centres not stated) returned a half-life above 24 h.
Regarding `O=c1[nH]c(=O)n([C@H]2C[C@H](O)[C@@H](COP(=O)(NCc3ccccc3)OCc3ccccc3Br)O2)cc1F` (some centres not stated), the half-life was above 24 h.
Consider `O=c1[nH]c(=O)n([C@H]2C[C@H](O)[C@@H](COP(=O)(NCc3ccccc3)OCc3ccccc3F)O2)cc1F` (some centres not stated), for which the half-life is above 24 h.
Still for that read-out and setting: under `O=c1[nH]c(=O)n([C@H]2C[C@H](O)[C@@H](COP(=O)(NCc3ccccc3)OCc3cccc(Br)c3)O2)cc1F` (some centres not stated) stands above 24 h.
For the compound `COc1ccccc1COP(=O)(NCc1ccccc1)OC[C@H]1O[C@@H](n2cc(F)c(=O)[nH]c2=O)C[C@@H]1O` (some centres not stated), the half-life is 3.4 h.
With `Cc1ccc(COP(=O)(NCc2ccccc2)OC[C@H]2O[C@@H](n3cc(F)c(=O)[nH]c3=O)C[C@@H]2O)cc1` (some centres not stated), the half-life is above 24 h.
`O=c1[nH]c(=O)n([C@H]2C[C@H](O)[C@@H](COP(=O)(NCc3ccccc3)OCc3ccccc3Cl)O2)cc1F` (some centres not stated) registered a half-life above 24 h.
In the case of `O=c1[nH]c(=O)n([C@H]2C[C@H](O)[C@@H](COP(=O)(NCc3ccccc3)OCc3cccc(Cl)c3)O2)cc1F` (some centres not stated), the half-life is above 24 h.
Take `O=c1[nH]c(=O)n([C@H]2C[C@H](O)[C@@H](COP(=O)(NCc3ccccc3)OCc3ccc(F)cc3)O2)cc1F` (some centres not stated): the half-life was above 24 h.

For the next data set, the system named is Liver. The data set is described as follows: Drug metabolism in phenobarbital/beta-napthoflavone treated Sprague-Dawley rat liver S9 fraction assessed as prodrug activation at 50 uM preincubated for 5 mins followed by NADPH addition measured up to 60 mins by HPLC-MS/MS analysis. It is filed as ADME, subcellular. As to conditions: s9, 1 h. In outline: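 S9 prepared from livers of Sprague-Dawley rats dosed i.g. with phenobarbital/β-naphthoflavone for 3 days. Incubation: 100 mM KH2PO4 pH 7.4, 5 mg/mL S9, compound at 50 μM, 5 min preincubation at 37 °C, then 2 mM NADPH. Samples at 0–60 min, MeOH extraction, FdUMP (m/z 325→129) measured by HPLC-MS/MS. Triplicate.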
With `Cc1cccc(COP(=O)(NCc2ccccc2)OC[C@H]2O[C@@H](n3cc(F)c(=O)[nH]c3=O)C[C@@H]2O)c1` (some centres not stated), the Drug metabolism was determined as 49.4 nmol/min/mg.
For the compound `O=c1[nH]c(=O)n([C@H]2C[C@H](O)[C@@H](COP(=O)(NCc3ccccc3)OCc3ccccc3[N+](=O)[O-])O2)cc1F` (some centres not stated), the Drug metabolism is 44.7 nmol/min/mg.
The same measure, in the same setting: then `O=c1[nH]c(=O)n([C@H]2C[C@H](O)[C@@H](COP(=O)(NCc3ccccc3)OCc3ccccc3Br)O2)cc1F` (some centres not stated), with 49.6 nmol/min/mg; and `O=c1[nH]c(=O)n([C@H]2C[C@H](O)[C@@H](COP(=O)(NCc3ccccc3)OCc3ccccc3F)O2)cc1F` (some centres not stated), with 34.7 nmol/min/mg; and `O=c1[nH]c(=O)n([C@H]2C[C@H](O)[C@@H](COP(=O)(NCc3ccccc3)OCc3cccc(Br)c3)O2)cc1F` (some centres not stated), with 32.8 nmol/min/mg.
Still for that read-out and setting: then `COc1ccccc1COP(=O)(NCc1ccccc1)OC[C@H]1O[C@@H](n2cc(F)c(=O)[nH]c2=O)C[C@@H]1O` (some centres not stated), with 238.9 nmol/min/mg; and `Cc1ccc(COP(=O)(NCc2ccccc2)OC[C@H]2O[C@@H](n3cc(F)c(=O)[nH]c3=O)C[C@@H]2O)cc1` (some centres not stated), with 53.5 nmol/min/mg.
With `O=c1[nH]c(=O)n([C@H]2C[C@H](O)[C@@H](COP(=O)(NCc3ccccc3)OCc3ccccc3Cl)O2)cc1F` (some centres not stated), the Drug metabolism stood at 29.2 nmol/min/mg.
`O=c1[nH]c(=O)n([C@H]2C[C@H](O)[C@@H](COP(=O)(NCc3ccccc3)OCc3cccc(Cl)c3)O2)cc1F` (some centres not stated): the Drug metabolism came out at 22.6 nmol/min/mg.
On to `O=c1[nH]c(=O)n([C@H]2C[C@H](O)[C@@H](COP(=O)(NCc3ccccc3)OCc3ccc(F)cc3)O2)cc1F` (some centres not stated), for which the Drug metabolism stood at 26.3 nmol/min/mg.

Tested on in another data set: not listed separately
Put plainly: Cytotoxicity against human SMMC7721 cells assessed as reduction in cell viability after 72 hrs by MTT assay. It counts as functional, cell-based. As to conditions: SMMC-7721, 72 h. In outline:
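Cells in RPMI-1640 with 10% FBS, seeded at 4 × 10³ per well and attached for 24 h. Compound (DMSO ≤0.5% final) added for 72 h at 37 °C, 5% CO2. Viability read by MTT. IC50 set against 0.5% DMSO-treated cells taken as 100% viable. Mean of two independent experiments, each run in triplicate.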
Background: Tetrazolium assays rely on reduction of a dye to a coloured formazan, in cell work by metabolically active cells.
Consider `Cc1cccc(COP(=O)(NCc2ccccc2)OC[C@H]2O[C@@H](n3cc(F)c(=O)[nH]c3=O)C[C@@H]2O)c1` (some centres not stated), for which the IC50 came out at 139 µM.
For the compound `O=c1[nH]c(=O)n([C@H]2C[C@H](O)[C@@H](COP(=O)(NCc3ccccc3)OCc3ccccc3[N+](=O)[O-])O2)cc1F` (some centres not stated), the IC50 is above 500 µM.
`O=c1[nH]c(=O)n([C@H]2C[C@H](O)[C@@H](COP(=O)(NCc3ccccc3)OCc3ccccc3Br)O2)cc1F` (some centres not stated): the IC50 amounted to 151 µM.
`O=c1[nH]c(=O)n([C@H]2C[C@H](O)[C@@H](COP(=O)(NCc3ccccc3)OCc3ccccc3F)O2)cc1F` (some centres not stated): the IC50 is 155 µM.
`O=c1[nH]c(=O)n([C@H]2C[C@H](O)[C@@H](COP(=O)(NCc3ccccc3)OCc3cccc(Br)c3)O2)cc1F` (some centres not stated): the IC50 came out at 225 µM.
For the compound `COc1ccccc1COP(=O)(NCc1ccccc1)OC[C@H]1O[C@@H](n2cc(F)c(=O)[nH]c2=O)C[C@@H]1O` (some centres not stated), the IC50 was 6.8 µM.
On the same count and under the same terms, under `Cc1ccc(COP(=O)(NCc2ccccc2)OC[C@H]2O[C@@H](n3cc(F)c(=O)[nH]c3=O)C[C@@H]2O)cc1` (some centres not stated) stands 31.7 µM; under `O=c1[nH]c(=O)n([C@H]2C[C@H](O)[C@@H](COP(=O)(NCc3ccccc3)OCc3ccccc3Cl)O2)cc1F` (some centres not stated), 132 µM; under `O=c1[nH]c(=O)n([C@H]2C[C@H](O)[C@@H](COP(=O)(NCc3ccccc3)OCc3cccc(Cl)c3)O2)cc1F` (some centres not stated), 206 µM.
On the same count and under the same terms, then `O=c1[nH]c(=O)n([C@H]2C[C@H](O)[C@@H](COP(=O)(NCc3ccccc3)OCc3ccc(F)cc3)O2)cc1F` (some centres not stated), with 150 µM.

Another data set deals with H22. The data set is described as follows: Antitumor activity against mouse H22 cells implanted in KM mouse assessed as tumor growth inhibition at 60 mg/kg administered daily through oral gavage after 8 days. It is filed as functional. As to conditions: 192 h. In outline: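 Syngeneic H22 hepatoma: 2 × 10⁶ cells injected s.c. in the axilla (0.9% saline) of female KM mice, n = 10 per group. From day 2, daily oral gavage for 8 days. Test agent given in 35% PEG400; sorafenib suspended in 0.5% CMC-Na. Tumor weight taken on day 8; inhibition rate calculated versus the vehicle group.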
Consider `CNC(=O)c1cc(Oc2ccc(NC(=O)Nc3ccc(Cl)c(C(F)(F)F)c3)cc2)ccn1` [SORAFENIB], for which the inhibition in vivo at 60 mg/kg stood at 50.8%.

Another data set concerns Mus musculus. The data set is described as follows: Toxicity in KM mouse implanted with mouse H22 cells assessed as body weight level at 60 mg/kg administered daily through oral gavage after 8 days (reference value: 22.1 +/- 0.8g). As to conditions: in vivo, 192 h. It counts as organism-based.
Turning to `CNC(=O)c1cc(Oc2ccc(NC(=O)Nc3ccc(Cl)c(C(F)(F)F)c3)cc2)ccn1` [SORAFENIB], the Activity was determined as 26.4 g.

Values taken from ChEMBL document CHEMBL3813647, “Discovery of an Orally Active and Liver-Targeted Prodrug of 5-Fluoro-2'-Deoxyuridine for the Treatment of Hepatocellular Carcinoma” (J Med Chem, 2016).
